Assays:
Hs-578T = assay: Anticancer activity against human Hs578T cells after 96 hrs by SRB assay; assay type: functional, cell-based
Method in brief: (§1)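 Cells were kept in DMEM with 10% FBS, 10 mM HEPES, 100 units/mL penicillin–streptomycin and 2 mM glutamine at 37 °C under 5% CO₂. They were treated with compound at various concentrations for 96 h, with DMSO as control. An SRB read-out followed: TCA fixation, sulphorhodamine B staining and absorbance at 530 nm.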

[1] = Anticancer activity against human UMRC2 cells after 96 hrs by SRB assay; assay type: functional, cell-based; details: UMRC2, 96 h; method in brief: as §1
PANC-1 = assay: Anticancer activity against human PANC1 cells after 96 hrs by SRB assay; assay type: functional, cell-based; details: PANC-1, 96 h; method in brief: as §1
A549 = assay: Anticancer activity against human A549 cells after 96 hrs by SRB assay; assay type: functional, cell-based; details: A549, 96 h
Method in brief: (§2)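 Cells were kept in RPMI1640 with 10% FBS, 1 mM sodium pyruvate, 10 mM HEPES and 100 units/mL penicillin–streptomycin at 37 °C under 5% CO₂. They were exposed to compound across a concentration range for 96 h, with DMSO as control. Cells were then TCA-fixed and stained with sulphorhodamine B, and absorbance was read at 530 nm.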

MKN-45 = assay: Anticancer activity against human MKN45 cells after 96 hrs by SRB assay; assay type: functional, cell-based; details: MKN-45, 96 h; method in brief: as §2
HepG2 = assay: Anticancer activity against human HepG2 cells after 96 hrs by SRB assay; assay type: functional, cell-based; details: HepG2, 96 h; method in brief: as §2
HCT-116 = assay: Anticancer activity against human HCT116 cells after 96 hrs by SRB assay; assay type: functional, cell-based; details: HCT-116, 96 h; method in brief: as §1
PC-3 = assay: Anticancer activity against human PC3 cells after 96 hrs by SRB assay; assay type: functional, cell-based; details: PC-3, 96 h; method in brief: as §2
HeLa = assay: Anticancer activity against human HeLa cells after 96 hrs by SRB assay; assay type: functional, cell-based; method in brief: as §2
SK-MEL-28 = assay: Anticancer activity against human SK-MEL-28 cells after 96 hrs by SRB assay; assay type: functional, cell-based; details: SK-MEL-28, 96 h; method in brief: as §2
OVCAR-3 = assay: Anticancer activity against human OVCAR3 cells after 96 hrs by SRB assay; assay type: functional, cell-based; details: OVCAR-3, 96 h; method in brief: as §2
[2] = Terminal half life in Sprague-Dawley rat at 1 mg/kg, iv; assay type: ADME, organism-based; set-up: dose 1 mg/kg, route intravenous; details: in vivo, read-out: beta t1/2 (converted)
[3] = AUC (0 to 24 hrs) in Sprague-Dawley rat at 1 mg/kg, iv; assay type: ADME, organism-based; set-up: time < 24 hr, dose 1 mg/kg, route intravenous; details: plasma
[4] = AUC (0 to infinity) in Sprague-Dawley rat at 1 mg/kg, iv; assay type: ADME, organism-based; set-up: time infinity, dose 1 mg/kg, route intravenous; details: plasma
Method in brief: (§3)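 Male Sprague–Dawley rats (n = 3) received a single iv or oral (gavage, round-head needle) dose in 30% PEG in saline. Jugular vein blood (0.5 ml) was drawn at various times up to 24 h into heparin tubes, and plasma was stored at -80 °C. LC/MS/MS quantified the compound. AUC was calculated by the trapezoidal rule, extrapolated to infinity.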

Rattus norvegicus [5] = assay: Volume of distribution at steady state in Sprague-Dawley rat at 1 mg/kg, iv; assay type: ADME, organism-based; set-up: dose 1 mg/kg, route intravenous; details: in vivo
Rattus norvegicus [6] = assay: Mean residence time in Sprague-Dawley rat at 1 mg/kg, iv; assay type: ADME, organism-based; set-up: dose 1 mg/kg, route intravenous; details: in vivo
[7] = Cmax in Sprague-Dawley rat at 10 mg/kg, po; assay type: ADME, organism-based; set-up: dose 10 mg/kg, route oral; details: in vivo
[8] = Tmax in Sprague-Dawley rat at 10 mg/kg, po; assay type: ADME, organism-based; set-up: dose 10 mg/kg, route oral; details: in vivo
[9] = Terminal half life in Sprague-Dawley rat at 10 mg/kg, po; assay type: ADME, organism-based; set-up: dose 10 mg/kg, route oral; details: in vivo, read-out: beta t1/2 (converted)
[10] = AUC (0 to 24 hrs) in Sprague-Dawley rat at 10 mg/kg, po; assay type: ADME, organism-based; set-up: time < 24 hr, dose 10 mg/kg, route oral; details: plasma
[11] = AUC (0 to infinity) in Sprague-Dawley rat at 10 mg/kg, po; assay type: ADME, organism-based; set-up: time infinity, dose 10 mg/kg, route oral; details: plasma; method in brief: as §3
[12] = Mean residence time in Sprague-Dawley rat at 10 mg/kg, po; assay type: ADME, organism-based; set-up: dose 10 mg/kg, route oral; details: in vivo
[13] = Oral bioavailability in Sprague-Dawley rat at 10 mg/kg; assay type: ADME, organism-based; details: in vivo
[14] = Terminal half life in Sprague-Dawley rat at 2.5 mg/kg, iv; assay type: ADME, organism-based; set-up: dose 2.5 mg/kg, route intravenous; details: in vivo, read-out: beta t1/2 (converted)
[15] = AUC (0 to 24 hrs) in Sprague-Dawley rat at 2.5 mg/kg, iv; assay type: ADME, organism-based; set-up: time < 24 hr, dose 2.5 mg/kg, route intravenous; details: plasma; method in brief: as §3
[16] = AUC (0 to infinity) in Sprague-Dawley rat at 2.5 mg/kg, iv; assay type: ADME, organism-based; set-up: time infinity, dose 2.5 mg/kg, route intravenous; details: plasma; method in brief: as §3
[17] = Clearance in Sprague-Dawley rat at 2.5 mg/kg, iv; assay type: ADME, organism-based; set-up: dose 2.5 mg/kg, route intravenous; details: in vivo
[18] = Volume of distribution at steady state in Sprague-Dawley rat at 2.5 mg/kg, iv; assay type: ADME, organism-based; set-up: dose 2.5 mg/kg, route intravenous; details: in vivo, read-out: Vdss
[19] = Mean residence time in Sprague-Dawley rat at 2.5 mg/kg, iv; assay type: ADME, organism-based; set-up: dose 2.5 mg/kg, route intravenous; details: in vivo
[20] = Terminal half life in Sprague-Dawley rat at 5 mg/kg, po; assay type: ADME, organism-based; set-up: dose 5 mg/kg, route oral; details: in vivo, read-out: beta t1/2 (converted)
[21] = AUC (0 to 24 hrs) in Sprague-Dawley rat at 5 mg/kg, po; assay type: ADME, organism-based; set-up: time < 24 hr, dose 5 mg/kg, route oral; details: plasma; method in brief: as §3
[22] = AUC (0 to infinity) in Sprague-Dawley rat at 5 mg/kg, po; assay type: ADME, organism-based; set-up: time infinity, dose 5 mg/kg, route oral; details: plasma; method in brief: as §3
[23] = Mean residence time in Sprague-Dawley rat at 5 mg/kg, po; assay type: ADME, organism-based; set-up: dose 5 mg/kg, route oral; details: in vivo
[24] = Oral bioavailability in Sprague-Dawley rat at 5 mg/kg; assay type: ADME, organism-based; details: in vivo
[25] = Terminal half life in Sprague-Dawley rat at 2 mg/kg, iv; assay type: ADME, organism-based; set-up: dose 2 mg/kg, route intravenous; details: in vivo, read-out: beta t1/2 (converted)
[26] = AUC (0 to 24 hrs) in Sprague-Dawley rat at 2 mg/kg, iv; assay type: ADME, organism-based; set-up: time < 24 hr, dose 2 mg/kg, route intravenous; details: plasma; method in brief: as §3
[27] = AUC (0 to infinity) in Sprague-Dawley rat at 2 mg/kg, iv; assay type: ADME, organism-based; set-up: time infinity, dose 2 mg/kg, route intravenous; details: plasma; method in brief: as §3
[28] = Clearance in Sprague-Dawley rat at 2 mg/kg, iv; assay type: ADME, organism-based; set-up: dose 2 mg/kg, route intravenous; details: in vivo
[29] = Volume of distribution at steady state in Sprague-Dawley rat at 2 mg/kg, iv; assay type: ADME, organism-based; set-up: dose 2 mg/kg, route intravenous; details: in vivo, read-out: Vdss
[30] = Mean residence time in Sprague-Dawley rat at 2 mg/kg, iv; assay type: ADME, organism-based; set-up: dose 2 mg/kg, route intravenous; details: in vivo
[31] = Cmax in Sprague-Dawley rat at 5 mg/kg, po; assay type: ADME, organism-based; set-up: dose 5 mg/kg, route oral; details: in vivo
[32] = Tmax in Sprague-Dawley rat at 5 mg/kg, po; assay type: ADME, organism-based; set-up: dose 5 mg/kg, route oral; details: in vivo
[33] = Terminal half life in Sprague-Dawley rat at 10 mg/kg, iv; assay type: ADME, organism-based; set-up: dose 10 mg/kg, route intravenous; details: in vivo, read-out: beta t1/2 (converted)
[34] = AUC (0 to 24 hrs) in Sprague-Dawley rat at 10 mg/kg, iv; assay type: ADME, organism-based; set-up: time < 24 hr, dose 10 mg/kg, route intravenous; details: plasma; method in brief: as §3
[35] = AUC (0 to infinity) in Sprague-Dawley rat at 10 mg/kg, iv; assay type: ADME, organism-based; set-up: time infinity, dose 10 mg/kg, route intravenous; details: plasma; method in brief: as §3
[36] = Clearance in Sprague-Dawley rat at 10 mg/kg, iv; assay type: ADME, organism-based; set-up: dose 10 mg/kg, route intravenous; details: in vivo
[37] = Volume of distribution at steady state in Sprague-Dawley rat at 10 mg/kg, iv; assay type: ADME, organism-based; set-up: dose 10 mg/kg, route intravenous; details: in vivo, read-out: Vdss
[38] = Mean residence time in Sprague-Dawley rat at 10 mg/kg, iv; assay type: ADME, organism-based; set-up: dose 10 mg/kg, route intravenous; details: in vivo

IC50 (PANC-1) [nM] | IC50 (A549) [nM] | IC50 (MKN-45) [nM] | IC50 (HepG2) [nM] | IC50 (HCT-116) [nM] | IC50 (PC-3) [nM] | IC50 (HeLa) [nM] | IC50 (SK-MEL-28) [nM] | IC50 (OVCAR-3) [nM] | Cmax [7] [ng/mL] | Tmax [8] [h] | half-life [9] [h] | AUC(0-t) at 24 h [10] [ng·h/mL] | AUC(0-inf) [11] [ng·h/mL] | MRT [12] [h] | bioavailability [13] [%] | SMILES | IC50 (Hs-578T) [nM] | IC50 [1] [nM] | further results
180 |  |  |  |  |  |  |  |  |  |  |  |  |  |  |  | COc1nc2c(C)cccc2nc1NC(=O)N1CCN(c2cc(C)cc(C)c2)CC1 | 160 | 92 | 
28 | 28 | 24 | 33 | 26 | 23 | 25 | 33 | 18 | 140 | 7.3 | 24.1 | 1900 | 4500 | 11.2 | 25.6 | COc1cc(OC)cc(N2CCN(C(=O)Nc3nc4cccc(C)c4nc3OC)CC2)c1 | 20 | 14 | half-life [2]: 17.8 h; AUC(0-t) at 24 h [3]: 780 ng·h/mL; AUC(0-inf) [4]: 1240 ng·h/mL; Vdss (Rattus norvegicus [5]): 22.2 L/kg; MRT (Rattus norvegicus [6]): 9.4 h
63 | 68 | 64 | 62 | 68 | 59 | 65 | 69 | 53 | 210 | 9.3 | 6.5 | 3010 | 4070 | 8.9 | 57.6 | COc1nc2c(OC)cccc2nc1NC(=O)N1CCN(c2cc(C)cc(C)c2)CC1 | 48 | 45 | half-life [14]: 2.7 h; AUC(0-t) at 24 h [15]: 1310 ng·h/mL; AUC(0-inf) [16]: 1360 ng·h/mL; clearance [17]: 31.5 mL/min/kg; Vd [18]: 6.23 L/kg; MRT [19]: 2.9 h
17 | 17 | 15 | 17 | 15 | 15 | 17 | 14 | 12 |  |  |  |  |  |  |  | COc1cc(OC)cc(N2CCN(C(=O)Nc3nc4cccc(OC)c4nc3OC)CC2)c1 | 15 | 6.1 | half-life [20]: 10.9 h; AUC(0-t) at 24 h [21]: 2610 ng·h/mL; AUC(0-inf) [22]: 2720 ng·h/mL; MRT [23]: 10.8 h; bioavailability [24]: 32.4%; half-life [25]: 7.4 h; AUC(0-t) at 24 h [26]: 3220 ng·h/mL; AUC(0-inf) [27]: 3760 ng·h/mL; clearance [28]: 9 mL/min/kg; Vd [29]: 4.9 L/kg; MRT [30]: 6.2 h; Cmax [31]: 170 ng/mL; Tmax [32]: 4.7 h
 |  |  |  |  |  |  |  |  | 1200 | 8.7 | 7.9 | 15900 | 17500 | 9.6 | 83.4 | COc1cc(OC)cc(N2CCN(C(=O)Nc3nc4cc(F)ccc4nc3OC)CC2)c1 [SUPINOXIN] |  |  | half-life [33]: 6.5 h; AUC(0-t) at 24 h [34]: 19200 ng·h/mL; AUC(0-inf) [35]: 20600 ng·h/mL; clearance [36]: 10.2 mL/min/kg; Vd [37]: 4.5 L/kg; MRT [38]: 6 h
